Experimental data taken from ChEMBL document CHEMBL4376838, “Discovery of Novel Celastrol Derivatives as Hsp90-Cdc37 Interaction Disruptors with Antitumor Activity” (J Med Chem, 2019).
Activity calls are given as the source filed them. The calls are words filed in the database; no cut-off is given here.

How the values were obtained:
HepG2 = assay: Antiproliferative activity against human HepG2 cells assessed as inhibition of cell growth incubated for 48 hrs by MTT assay; type: functional, cell-based; conditions: HepG2, 48 h
In short: (§1)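 MTT read-out. Cells seeded at 5.0 × 10⁴ cells/ml and cultured 24 h, then exposed to the drug over a range of concentrations for 48 h, with matching DMSO as control. MTT (5 mg/ml) added for 4 h, supernatant removed, formazan dissolved in DMSO, OD read at 570 nm. Run in triplicate, mean ± SD (n = 3).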

A549 [1] = assay: Antiproliferative activity against human A549 cells assessed as inhibition of cell growth at 1.5 uM incubated for 48 hrs by MTT assay relative to control; type: functional; conditions: A549, 48 h; for inhibition of growth at 1.5 µM: read-out: GI
HOS = assay: Antiproliferative activity against human HOS cells assessed as inhibition of cell growth incubated for 48 hrs by MTT assay; type: functional, cell-based; in short: as §1
MCF7 = assay: Antiproliferative activity against human MCF7 cells assessed as inhibition of cell growth incubated for 48 hrs by MTT assay; type: functional, cell-based; conditions: MCF7, 48 h; in short: as §1
A549 [2] = assay: Antiproliferative activity against human A549 cells assessed as inhibition of cell growth incubated for 48 hrs by MTT assay; type: functional, cell-based; conditions: A549, 48 h; in short: as §1
A549 [3] = assay: Antiproliferative activity against human A549 cells assessed as inhibition of cell growth at 0.5 uM incubated for 48 hrs by MTT assay relative to control; type: functional; conditions: A549, 48 h, read-out: GI
A549 [4] = assay: Induction of apoptosis in human A549 cells assessed as necrotic cells at 1.2 uM incubated for 48 hrs by Annexin V-FITC and PI staining based flow cytometric analysis (reference value: 1.0%); type: functional
In short: (§2)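 A549 cells (4×10^5 per 6 cm dish) cultured 24 h, then treated 48 h with compound or DMSO. Cells gently harvested, washed twice in cold PBS, resuspended in binding buffer with Annexin V and PI, stained 15 min at room temperature in the dark, analysed by flow cytometry. Mean ± SD, n = 3.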

A549 [5] = assay: Induction of apoptosis in human A549 cells assessed as late apoptotic cells at 1.2 uM incubated for 48 hrs by Annexin V-FITC and PI staining based flow cytometric analysis (reference value: 3.0%); type: functional; in short: as §2
[6] = biological target: T1, Hsp90 co-chaperone Cdc37 (Homo sapiens) (UniProt Q16543); assay: Binding affinity to Cdc37 in human A549 cells assessed as inhibition of HSP90-Cdc37 interaction by measuring decrease in Akt phosphorylation level at 5 uM incubated for 12 hrs by Western blot analysis; type: cell-based
T1 sequence (whole entry): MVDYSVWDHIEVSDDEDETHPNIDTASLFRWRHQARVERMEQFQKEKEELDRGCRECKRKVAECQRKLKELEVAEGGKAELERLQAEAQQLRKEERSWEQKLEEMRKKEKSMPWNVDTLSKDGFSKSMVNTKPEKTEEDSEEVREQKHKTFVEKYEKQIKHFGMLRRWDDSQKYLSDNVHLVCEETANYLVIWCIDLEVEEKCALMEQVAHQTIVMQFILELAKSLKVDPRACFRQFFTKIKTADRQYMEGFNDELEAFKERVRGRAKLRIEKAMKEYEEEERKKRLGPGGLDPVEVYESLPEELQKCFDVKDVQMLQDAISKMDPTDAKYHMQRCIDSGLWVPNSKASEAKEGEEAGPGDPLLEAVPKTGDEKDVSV
In short: (§3)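 A549 cells seeded 5×10^5 per 6 cm dish, grown 12 h, then exposed to compound or DMSO for 12 h. Lysates adjusted to 3 mg/ml protein (BCA), run on 10% SDS-PAGE, immunoblotted for p-Akt and Cdk4. Band levels quantified against Hsp90 loading control. Three separate experiments, mean ± SD.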

A549 [7] = assay: Induction of apoptosis in human A549 cells assessed as early apoptotic cells at 1.2 uM incubated for 48 hrs by Annexin V-FITC and PI staining based flow cytometric analysis (reference value: 0.5%); type: functional; in short: as §2
[8] = biological target: Heat shock protein HSP 90-alpha (Homo sapiens) (UniProt P07900); assay: Inhibition of ATP binding to human HSP90 alpha at 5 to 10 uM preincubated for 30 mins followed by gamma phosphate-linked ATP sepharose addition and measured after 30 mins by ATP-binding sepharose assay based western blot analysis
In short: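 Purified human Hsp90α incubated on ice 30 min with compound or DMSO in 10 mM Tris-HCl pH 7.5, 50 mM KCl, 5 mM MgCl2, 2 mM DTT, 20 mM Na2MoO4, 0.01% NP-40. γ-phosphate-linked ATP-Sepharose then added, 30 min at 37 °C with frequent mixing. Resin washed and pelleted, bound Hsp90α detected by SDS-PAGE/Western blot.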

A549 [9] = assay: Induction of apoptosis in human A549 cells assessed as viable cells at 1.2 uM incubated for 48 hrs by Annexin V-FITC and PI staining based flow cytometric analysis (reference value: 95.5%); type: functional; conditions: A549, 48 h, read-out: Activity; in short: as §2
[10] = biological target: T1, Hsp90 co-chaperone Cdc37 (Homo sapiens); assay: Binding affinity to Cdc37 in human A549 cells assessed as inhibition of HSP90-Cdc37 interaction by measuring decrease in CDK4 protein level at 5 uM incubated for 12 hrs by Western blot analysis; type: cell-based; in short: as §3

Compound	IC50 (HepG2)	inhibition of growth at 1.5 µM (A549 [1])	IC50 (HOS)	IC50 (MCF7)	IC50 (A549 [2])	inhibition of growth at 0.5 µM (A549 [3])	inhibition at 1.5 µM (A549 [1])	Activity (A549 [4])	Activity (A549 [5])	inhibition [6]	Activity (A549 [7])	inhibition [8]	viability at 1.2 µM (A549 [9])	inhibition [10]
CC1=C(O)C(=O)C=C2C1=CC=C1[C@@]2(C)CC[C@@]2(C)[C@@H]3C[C@](C)(C(=O)OCCCOC(=O)/C=C(\C#N)c4ccccc4)CC[C@]3(C)CC[C@]12C	760 nM	53.7%	450 nM	980 nM	1410 nM	–	–	–	–	–	–	–	–	–
CC1=C(O)C(=O)C=C2C1=CC=C1[C@@]2(C)CC[C@@]2(C)[C@@H]3C[C@](C)(C(=O)OCCOC(=O)/C=C(\C#N)c4ccccc4)CC[C@]3(C)CC[C@]12C	650 nM	59.6%	540 nM	700 nM	1020 nM	–	–	–	–	–	–	–	–	–
CC1=C(O)C(=O)C=C2C1=CC=C1[C@@]2(C)CC[C@@]2(C)[C@@H]3C[C@](C)(C(=O)OCCOC(=O)/C=C(\C#N)c4ccc(F)cc4)CC[C@]3(C)CC[C@]12C	3890 nM	65.9%	2180 nM	2350 nM	1020 nM	–	–	–	–	–	–	–	–	–
COc1ccc(/C(C#N)=C/C(=O)OCCOC(=O)[C@]2(C)CC[C@]3(C)CC[C@]4(C)C5=CC=C6C(=CC(=O)C(O)=C6C)[C@]5(C)CC[C@@]4(C)[C@@H]3C2)cc1	970 nM	48.1%	1140 nM	970 nM	1790 nM	–	–	–	–	–	–	–	–	–
COC(=O)CSC1C=C2C(C)(CC[C@@]3(C)[C@@H]4C[C@](C)(C(=O)OCCCOC(=O)/C=C(\C#N)c5ccc(F)cc5)CC[C@]4(C)CC[C@]23C)c2cc(OC(C)=O)c(OC(C)=O)c(C)c21 (single isomer, unassigned)	–	–	–	–	–	20.5%	–	–	–	–	–	–	–	–
CC1=C(O)C(=O)C=C2C1=CC=C1[C@@]2(C)CC[C@@]2(C)[C@@H]3C[C@](C)(C(=O)O)CC[C@]3(C)CC[C@]12C [CELASTROL]	3180 nM	–	1460 nM	2040 nM	1480 nM	–	48%	3.9%	15.6%	Active	7.5%	inactive	73%	Active
COc1ccc(/C(C#N)=C/C(=O)OCCCOC(=O)[C@]2(C)CC[C@]3(C)CC[C@]4(C)C5=CC=C6C(=CC(=O)C(O)=C6C)[C@]5(C)CC[C@@]4(C)[C@@H]3C2)cc1	1270 nM	53.4%	1750 nM	1100 nM	1090 nM	–	–	–	–	–	–	–	–	–
